This passage reports ED50 and Brain level results from ChEMBL document CHEMBL1121881 (1981).

What all share (assay type): functional
In assay [1] the test system is Mus musculus. Nature of the assay: Compound was evaluated for the antimetrazole effect by administering through intravenous route at the pretreatment period of 240 min. In outline: (§1)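 Male CFLP outbred albino mice (19–21 g) dosed iv, 5–240 min before challenge. Vehicle: 5 mg compound in propylene glycol/Chremofor EL/distilled water (2:1:7 mL), diluted with distilled water. Metrazol (pentylenetetrazol) 125 mg/kg sc in distilled water. Mice counted protected if no tonic-extensor convulsions over 60 min of observation. ED50 and confidence limits by Litchfield–Wilcoxon.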

Assay [2] deals with Mus musculus. Nature of the assay: Ester brain level after 10 minutes of administration of 0.46 mg/kg in antimetrazole assay.
The subject of assay [3] is Mus musculus. Description: Compound was evaluated for the muscle relaxant effect by administering through intravenous route at the pretreatment period of 20 min. In outline:
(§2)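 Rotarod test in male CFLP mice (19–21 g) given compound iv 5–240 min beforehand, in propylene glycol/Chremofor EL/water vehicle diluted with distilled water. Mice were preselected and trained to stay 120 s on a 20 mm rod turning at 12 min⁻¹. Fallers were expressed as percentage of the dose group. ED50 by Litchfield–Wilcoxon.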

The subject of assay [4] is Mus musculus. Nature of the assay: Compound was evaluated for the muscle relaxant effect by administering through intravenous route at the pretreatment period of 2400 min.
Assay [5] relates to Mus musculus. Description: Oxazepam brain level after 120 minutes of administration of 0.32 mg/kg in antimetrazole assay.
The subject of assay [6] is Mus musculus. Nature of the assay: Oxazepam brain level after 10 minutes of administration of 0.46 mg/kg in antimetrazole assay.
Assay [7] concerns Mus musculus. Description: Compound was evaluated for the antimetrazole effect by administering through intravenous route at the pretreatment period of 10 min. An outline of the steps: as §1
For assay [8], the system named is Mus musculus. Nature of the assay: Ester brain level after 5 minutes of administration of 1.07 mg/kg in antimetrazole assay.
Assay [9] relates to Mus musculus. Nature of the assay: Compound was evaluated for the antimetrazole effect by administering through intravenous route at the pretreatment period of 5 min. An outline of the steps: as §1
Assay [10] has as its system Mus musculus. Description: Oxazepam brain level after 30 minutes of administration of 0.28 mg/kg in antimetrazole assay.
In assay [11] the test system is Mus musculus. Description: Compound was evaluated for the muscle relaxant effect by administering through intravenous route at the pretreatment period of 10 min. An outline of the steps: as §2
Assay [12] has as its system Mus musculus. Nature of the assay: Oxazepam brain level after 5 minutes of administration of 0.96 mg/kg in muscle relaxant assay.
For assay [13], the system named is Mus musculus. Nature of the assay: Compound was evaluated for the muscle relaxant effect by administering through intravenous route at the pretreatment period of 120 min. In outline: as §2
Assay [14] has as its system Mus musculus. Nature of the assay: Ester brain level after 30 minutes of administration of 0.28 mg/kg in antimetrazole assay.
The subject of assay [15] is Mus musculus. Description: Oxazepam brain level after 5 minutes of administration of 1.07 mg/kg in antimetrazole assay.
Assay [16] concerns Mus musculus. Description: Ester brain level after 120 minutes of administration of 0.32 mg/kg in antimetrazole assay.
For assay [17], the system named is Mus musculus. Nature of the assay: Compound was evaluated for the antimetrazole effect by administering through intravenous route at the pretreatment period of 20 min. An outline of the steps: as §1
In assay [18] the test system is Mus musculus. Description: Compound was evaluated for the muscle relaxant effect by administering through intravenous route at the pretreatment period of 5 min. In outline: as §2
The subject of assay [19] is Mus musculus. Nature of the assay: Oxazepam brain level after 30 minutes of administration of 2.82 mg/kg in muscle relaxant assay.
In assay [20] the test system is Mus musculus. Nature of the assay: Ester brain level after 30 minutes of administration of 2.82 mg/kg in muscle relaxant assay.
For assay [21], the system named is Mus musculus. Nature of the assay: Ester brain level after 5 minutes of administration of 0.96 mg/kg in muscle relaxant assay.
The test system of assay [22] is Mus musculus. Description: Compound was evaluated for the antimetrazole effect by administering through intravenous route at the pretreatment period of 120 min. In outline:
as §1

For assay [23], the system named is Mus musculus. Nature of the assay: Compound was evaluated for the muscle relaxant effect by administering through intravenous route at the pretreatment period of 240 min. An outline of the steps:
as §2

The test system of assay [24] is Mus musculus. Description: Compound was evaluated for the antimetrazole effect by administering through intravenous route at the pretreatment period 240 min. An outline of the steps: as §1

Usually ED50 stands for the dose at which the effect has come halfway, by size or by number of responders. On to `CCC(CC)C(=O)OC1N=C(c2ccccc2)c2cc(Cl)ccc2NC1=O` (stereo not given), for which the median effective dose (ED50) in the assay on Mus musculus [1] amounted to 1.97 mg/kg; in the assay with Mus musculus [3], 0.36 mg/kg; in the assay on Mus musculus [4], 9.1 mg/kg; in the assay with Mus musculus [7] it was 0.46 mg/kg; in the assay with Mus musculus [9], 1.07 mg/kg; in the assay on Mus musculus [11], 0.61 mg/kg. The ED50 with Mus musculus [13] stood at 4.7 mg/kg; with Mus musculus [17], 0.31 mg/kg; in the assay with Mus musculus [18], 0.95 mg/kg; in the assay with Mus musculus [22] it was 0.32 mg/kg. The Brain level with Mus musculus [2] is 383 pM/g; in the assay on Mus musculus [5] it was 344 pM/g; in the assay with Mus musculus [6] it was 339 pM/g; with Mus musculus [8], 1250 pM/g; in the assay with Mus musculus [10] it was 286 pM/g; in the assay with Mus musculus [12], 480 pM/g. The Brain level with Mus musculus [14] stood at 187 pM/g; in the assay on Mus musculus [15], 374 pM/g; with Mus musculus [16] it was 95 pM/g; in the assay with Mus musculus [19], 5160 pM/g; in the assay on Mus musculus [20], 1820 pM/g; with Mus musculus [21], 1440 pM/g.
Consider `CC(C)(C)C(=O)OC1N=C(c2ccccc2)c2cc(Cl)ccc2NC1=O` (stereo not given) [PIVOXAZEPAM], for which the ED50 came to 0.8 mg/kg with Mus musculus [1], 9 mg/kg with Mus musculus [23], 5.6 mg/kg with Mus musculus [13] and 0.61 mg/kg in the assay with Mus musculus [22].
For the molecule `CC(=O)OC1N=C(c2ccccc2)c2cc(Cl)ccc2NC1=O` (stereo not given), the median effective dose (ED50) with Mus musculus [23] stood at 4.8 mg/kg; in the assay with Mus musculus [13] it was 2.6 mg/kg; in the assay on Mus musculus [24], 1.17 mg/kg; in the assay on Mus musculus [22], 0.47 mg/kg.
On to `O=C1Nc2ccc(Cl)cc2C(c2ccccc2)=NC1O` (stereo not given) [OXAZEPAM], for which the ED50 in the assay on Mus musculus [1] was determined as 0.62 mg/kg; in the assay with Mus musculus [3], 0.8 mg/kg; in the assay on Mus musculus [23] it was 6.6 mg/kg; with Mus musculus [7] it was 0.16 mg/kg; with Mus musculus [9], 0.18 mg/kg; with Mus musculus [11], 0.86 mg/kg. In addition, the median effective dose (ED50) in the assay on Mus musculus [13] was determined as 2.4 mg/kg; with Mus musculus [17], 0.21 mg/kg; in the assay with Mus musculus [18] it was 0.96 mg/kg; in the assay on Mus musculus [22] it was 0.49 mg/kg.
